Test results from ChEMBL document CHEMBL2029221, “Acylprolinamides: a new class of peptide deformylase inhibitors with in vivo antibacterial activity” (Bioorg Med Chem Lett, 2012).
In brackets after ≈: the same amount, converted by molar mass.

Tests used:
[1] = system: Streptococcus pneumoniae; test: Antibacterial activity against Streptococcus pneumoniae 1629 by broth microdilution method; type: functional
Outline: (§1)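 Broth microdilution following NCCLS document M7-A4. Serial two-fold dilutions from 0.06 to 64 mcg/ml were tested. The MIC was the lowest concentration preventing visible growth, with the endpoint read with the aid of a mirror reader.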

[2] = biological target: T1, Peptide deformylase (Streptococcus pneumoniae serotype 4 (strain ATCC BAA-334 / TIGR4), UniProt Q9F2F0); test: Inhibition of Streptococcus pneumoniae PDF assessed as formate release from fMAS peptide substrate after 20 mins by formate dehydrogenase coupled assay
T1 sequence (Q9F2F0 whole entry): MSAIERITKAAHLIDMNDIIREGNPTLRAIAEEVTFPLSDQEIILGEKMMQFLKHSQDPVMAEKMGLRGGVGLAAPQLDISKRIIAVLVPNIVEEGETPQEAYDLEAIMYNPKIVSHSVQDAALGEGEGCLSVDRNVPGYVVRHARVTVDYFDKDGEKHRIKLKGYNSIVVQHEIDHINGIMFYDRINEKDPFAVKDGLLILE

[3] = system: Haemophilus influenzae; test: Antibacterial activity against Haemophilus influenzae Q1 by broth microdilution method; type: functional; outline: as §1
[4] = biological target: T2, Peptide deformylase (Staphylococcus aureus, UniProt P68826); test: Inhibition of Staphylococcus aureus PDF assessed as formate release from fMAS peptide substrate after 20 mins by formate dehydrogenase coupled assay
T2 sequence (P68826 whole entry): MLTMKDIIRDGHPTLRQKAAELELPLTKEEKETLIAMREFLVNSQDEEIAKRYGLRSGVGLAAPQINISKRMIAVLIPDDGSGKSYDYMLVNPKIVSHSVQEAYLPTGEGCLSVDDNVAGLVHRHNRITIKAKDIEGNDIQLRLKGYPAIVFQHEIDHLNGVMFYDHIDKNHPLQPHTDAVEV

[5] = system: Staphylococcus aureus; test: Antibacterial activity against Staphylococcus aureus Oxford by broth microdilution method; type: functional; outline: as §1
[6] = system: Moraxella catarrhalis; test: Antibacterial activity against Moraxella catarrhalis 1502 by broth microdilution method; type: functional; outline: as §1
[7] = Inhibition of Haemophilus influenzae PDF assessed as formate release from fMAS peptide substrate after 20 mins by formate dehydrogenase coupled assay
Outline: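 Coupled assay in which formate released from the fMAS peptide is oxidized by formate dehydrogenase, reducing NAD to NADH, read as the rise in absorbance at 340. Reactions were started by adding PDF and velocities measured for 20 min at 25 °C. Values are the mean of at least 2 runs.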

[8] = system: Enterococcus faecalis; test: Antibacterial activity against Enterococcus faecalis 7 by broth microdilution method; type: functional; outline: as §1
[9] = Metabolic stability of the compound in human blood assessed as compound remaining at 2000 ng/mL after 2 hrs; type: ADME, tissue-based; conditions: read-out: Stability
Outline: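 Samples (n = 3) were spiked into fresh human blood at 2000 ng/mL, incubated at 37 °C for 120 min, and reported as % recovered at 2 h.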

SMILES	MIC [1] [µg/mL]	IC50 [2] [nM]	MIC [3] [µg/mL]	IC50 [4] [nM]	MIC [5] [µg/mL]	MIC [6] [µg/mL]	IC50 [7] [nM]	MIC [8] [µg/mL]	remaining at 2 h, 2000 ng/mL [9] [%]
CC(C)CC(=O)NC(=O)[C@@H]1CCCN1C(=O)[C@H](CC1CCCC1)CN(O)C=O	1 (≈ 2.53 µM)	0.8	0.5 (≈ 1.26 µM)	4	1 (≈ 2.53 µM)	≤ 0.06	7	2 (≈ 5.06 µM)	–
O=CN(O)C[C@@H](CC1CCCC1)C(=O)N1CCC[C@H]1C(=O)NC(=O)NCCc1c[nH]cn1	8 (≈ 17.8 µM)	0.15	16 (≈ 35.7 µM)	1.3	64 (≈ 143 µM)	0.5 (≈ 1.11 µM)	4.3	> 64	–
O=CN(O)C[C@@H](CC1CCCC1)C(=O)N1CCC[C@H]1C(=O)NC(=O)NCCc1cnccn1	1 (≈ 2.17 µM)	0.41	2 (≈ 4.34 µM)	1.4	2 (≈ 4.34 µM)	≤ 0.06	6.1	8 (≈ 17.4 µM)	–
O=CN(O)C[C@@H](CC1CCCC1)C(=O)N1CCC[C@H]1C(=O)NC(=O)NCCc1ccccc1	≤ 0.06	0.12	4 (≈ 8.72 µM)	0.86	≤ 0.06	≤ 0.06	3.6	0.5 (≈ 1.09 µM)	92.2
O=CN(O)C[C@@H](CC1CCCC1)C(=O)N1CCC[C@H]1C(=O)NC(=O)NCCc1ccccn1	0.5 (≈ 1.09 µM)	0.35	1 (≈ 2.18 µM)	1.4	1 (≈ 2.18 µM)	≤ 0.06	5.9	4 (≈ 8.7 µM)	–
O=CN(O)C[C@@H](CC1CCCC1)C(=O)N1CCC[C@H]1C(=O)NC(=O)NC1CCC1	0.125 (≈ 0.306 µM)	0.3	0.5 (≈ 1.22 µM)	0.9	0.125 (≈ 0.306 µM)	≤ 0.06	1.8	1 (≈ 2.45 µM)	–
CNC(=O)NC(=O)[C@@H]1CCCN1C(=O)[C@H](CC1CCCC1)CN(O)C=O	1 (≈ 2.71 µM)	0.46	0.25 (≈ 0.679 µM)	2.1	0.5 (≈ 1.36 µM)	≤ 0.06	6.1	4 (≈ 10.9 µM)	–
COC(=O)NC(=O)[C@@H]1CCCN1C(=O)[C@H](CC1CCCC1)CN(O)C=O	1 (≈ 2.71 µM)	1.9	0.125 (≈ 0.338 µM)	4.5	1 (≈ 2.71 µM)	≤ 0.06	13	4 (≈ 10.8 µM)	–
O=CN(O)C[C@@H](CC1CCCC1)C(=O)N1CCC[C@H]1C(=O)NC(=O)NCCCO	2 (≈ 4.85 µM)	0.77	1 (≈ 2.42 µM)	3.2	4 (≈ 9.7 µM)	0.125 (≈ 0.303 µM)	6.9	16 (≈ 38.8 µM)	–
CC(C)(C)NC(=O)NC(=O)[C@@H]1CCCN1C(=O)[C@H](CC1CCCC1)CN(O)C=O	0.125 (≈ 0.304 µM)	0.22	1 (≈ 2.44 µM)	1.2	1 (≈ 2.44 µM)	≤ 0.06	2.4	1 (≈ 2.44 µM)	–
O=CN(O)C[C@@H](CC1CCCC1)C(=O)N1CCC[C@H]1C(=O)NC(=O)NCCCc1ccccc1	0.25 (≈ 0.529 µM)	0.19	8 (≈ 16.9 µM)	1	0.5 (≈ 1.06 µM)	≤ 0.06	4.1	2 (≈ 4.23 µM)	–
CCOC(=O)NC(=O)[C@@H]1CCCN1C(=O)[C@H](CC1CCCC1)CN(O)C=O	0.5 (≈ 1.3 µM)	0.54	0.25 (≈ 0.652 µM)	2.2	0.5 (≈ 1.3 µM)	≤ 0.06	7.7	2 (≈ 5.22 µM)	–
O=CN(O)C[C@@H](CC1CCCC1)C(=O)N1CCC[C@H]1C(=O)NC(=O)C1CCCCC1	0.25 (≈ 0.593 µM)	0.5	0.5 (≈ 1.19 µM)	3.7	1 (≈ 2.37 µM)	≤ 0.06	5.2	1 (≈ 2.37 µM)	–
C=CCNC(=O)NC(=O)[C@@H]1CCCN1C(=O)[C@H](CC1CCCC1)CN(O)C=O	1 (≈ 2.54 µM)	2.1	1 (≈ 2.54 µM)	10	0.5 (≈ 1.27 µM)	≤ 0.06	20	2 (≈ 5.07 µM)	–
O=CN(O)C[C@@H](CC1CCCC1)C(=O)N1CCC[C@H]1C(=O)NC(=O)NCCc1cccnc1	1 (≈ 2.18 µM)	0.37	2 (≈ 4.35 µM)	1.4	2 (≈ 4.35 µM)	≤ 0.06	4.7	> 64	–
O=CN(O)C[C@@H](CC1CCCC1)C(=O)N1CCC[C@H]1C(=O)NC(=O)NCCc1ccncc1	1 (≈ 2.18 µM)	0.35	2 (≈ 4.35 µM)	1.7	2 (≈ 4.35 µM)	≤ 0.06	4.4	8 (≈ 17.4 µM)	–
O=CN(O)C[C@@H](CC1CCCC1)C(=O)N1CCC[C@H]1C(=O)NC(=O)C1CCCC1	0.25 (≈ 0.613 µM)	0.43	0.25 (≈ 0.613 µM)	2.5	0.5 (≈ 1.23 µM)	≤ 0.06	6.1	1 (≈ 2.45 µM)	–
O=CN(O)C[C@@H](CC1CCCC1)C(=O)N1CCC[C@H]1C(=O)NC(=O)C1CCC1	1 (≈ 2.54 µM)	0.7	1 (≈ 2.54 µM)	5	1 (≈ 2.54 µM)	≤ 0.06	9	8 (≈ 20.3 µM)	–
NC(=O)NC(=O)[C@@H]1CCCN1C(=O)[C@H](CC1CCCC1)CN(O)C=O	2 (≈ 5.64 µM)	0.91	0.125 (≈ 0.353 µM)	2.2	2 (≈ 5.64 µM)	≤ 0.06	4.8	4 (≈ 11.3 µM)	–

More lines, in order of falling MIC [1], values ahead:

MIC [1] [µg/mL]	IC50 [2] [nM]	MIC [3] [µg/mL]	IC50 [4] [nM]	MIC [5] [µg/mL]	MIC [6] [µg/mL]	IC50 [7] [nM]	MIC [8] [µg/mL]	remaining at 2 h, 2000 ng/mL [9] [%]	SMILES
16 (≈ 40.3 µM)	0.38	> 64	2.3	16 (≈ 40.3 µM)	2 (≈ 5.03 µM)	7	> 64	–	NCCNC(=O)NC(=O)[C@@H]1CCCN1C(=O)[C@H](CC1CCCC1)CN(O)C=O
8 (≈ 18.8 µM)	0.72	2 (≈ 4.7 µM)	3.3	32 (≈ 75.2 µM)	0.5 (≈ 1.18 µM)	6.3	> 64	–	NC(=O)CCNC(=O)NC(=O)[C@@H]1CCCN1C(=O)[C@H](CC1CCCC1)CN(O)C=O
8 (≈ 18.2 µM)	1.4	16 (≈ 36.5 µM)	5.9	> 64	1 (≈ 2.28 µM)	2.7	> 64	–	O=CN(O)C[C@@H](CC1CCCC1)C(=O)N1CCC[C@H]1C(=O)NC(=O)OC1CCNCC1
4 (≈ 10.4 µM)	1	0.125 (≈ 0.326 µM)	8	4 (≈ 10.4 µM)	≤ 0.06	13	16 (≈ 41.7 µM)	–	COCC(=O)NC(=O)[C@@H]1CCCN1C(=O)[C@H](CC1CCCC1)CN(O)C=O
4 (≈ 11.3 µM)	4	0.25 (≈ 0.707 µM)	12	1 (≈ 2.83 µM)	≤ 0.06	16	8 (≈ 22.6 µM)	–	CC(=O)NC(=O)[C@@H]1CCCN1C(=O)[C@H](CC1CCCC1)CN(O)C=O
2 (≈ 5.24 µM)	1.5	0.5 (≈ 1.31 µM)	5	2 (≈ 5.24 µM)	≤ 0.06	10	4 (≈ 10.5 µM)	–	CC(C)C(=O)NC(=O)[C@@H]1CCCN1C(=O)[C@H](CC1CCCC1)CN(O)C=O
2 (≈ 5.02 µM)	1.1	0.5 (≈ 1.25 µM)	3.8	4 (≈ 10 µM)	0.125 (≈ 0.314 µM)	8.8	32 (≈ 80.3 µM)	–	O=CN(O)C[C@@H](CC1CCCC1)C(=O)N1CCC[C@H]1C(=O)NC(=O)NCCO
1 (≈ 2.64 µM)	1.2	0.125 (≈ 0.329 µM)	2.3	0.5 (≈ 1.32 µM)	≤ 0.06	5.5	2 (≈ 5.27 µM)	–	O=CN(O)C[C@@H](CC1CCCC1)C(=O)N1CCC[C@H]1C(=O)NC(=O)C1CC1
0.125 (≈ 0.296 µM)	0.1	2 (≈ 4.73 µM)	0.52	0.5 (≈ 1.18 µM)	≤ 0.06	2	1 (≈ 2.37 µM)	103	O=CN(O)C[C@@H](CC1CCCC1)C(=O)N1CCC[C@H]1C(=O)NC(=O)NC1CCCC1
0.125 (≈ 0.286 µM)	0.2	4 (≈ 9.16 µM)	0.93	0.5 (≈ 1.15 µM)	≤ 0.06	4	2 (≈ 4.58 µM)	–	O=CN(O)C[C@@H](CC1CCCC1)C(=O)N1CCC[C@H]1C(=O)NC(=O)NC1CCCCC1
0.125 (≈ 0.281 µM)	0.19	2 (≈ 4.5 µM)	1.7	0.5 (≈ 1.12 µM)	≤ 0.06	6.5	0.5 (≈ 1.12 µM)	–	O=CN(O)C[C@@H](CC1CCCC1)C(=O)N1CCC[C@H]1C(=O)NC(=O)NCc1ccccc1
